Results on four molecules are retold here after ChEMBL document CHEMBL1122052, “Isomeric cyclopropyl ring-methylated homologues of trans-2-(2,5-dimethoxy-4-methylphenyl)cyclopropylamine, an hallucinogen analogue” (1982).

The species entered for assay [1] is Mus musculus. The experiment in a line: Compound was evaluated for hallucinogenic activity in mice; Inactive. In kind it is functional, organism-based. The gist of the method:
(§1)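 Male albino Swiss-Webster derived mice, 25–40 g, group housed at 22–24 °C, 12–12 h light-dark cycle. HCl salt given ip in saline (0.1 mL/10 g body weight). Mice observed in groups of three, continuously for 30 min; total hindleg scratches of the back of the ear counted, with the hindleg then returned to the floor. Saline control included.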

The test system of assay [2] is Mus musculus. The experiment in a line: Evaluated for ear-scratch response (hallucinogen like activity) in mice at a dose of 1.25 mg/Kg. Format: functional. The gist of the method: as §1
The subject of assay [3] is Mus musculus. The experiment in a line: Evaluated for ear-scratch response (hallucinogen like activity) in mice at a dose of 10.0 mg/Kg. In kind it is functional. A digest of the protocol:
as §1

The subject of assay [4] is Mus musculus. The experiment in a line: Evaluated for ear-scratch response (hallucinogen like activity) in mice at a dose of 2.5 mg/Kg. Format: functional. A digest of the protocol: as §1
In assay [5] the test system is Mus musculus. The experiment in a line: Evaluated for ear-scratch response (hallucinogen like activity) in mice at a dose of 5.00 mg/Kg. In kind it is functional. The gist of the method: as §1
Assay [6] has as its system Mus musculus. The experiment in a line: Evaluated for ear-scratch response (hallucinogen like activity) in mice at a dose of 20.0 mg/Kg. Format: functional. The gist of the method:
as §1

Assay [7] concerns Mus musculus. The experiment in a line: Evaluated for ear-scratch response (hallucinogen like activity) in mice at a dose of 10.00 mg/Kg. Format: functional. The gist of the method:
as §1

In assay [8] the test system is Mus musculus. The experiment in a line: Evaluated for ear-scratch response (hallucinogen like activity) in mice at a dose of 20.00 mg/Kg. In kind it is functional. A digest of the protocol: as §1
The test system of assay [9] is Mus musculus. The experiment in a line: Evaluated for ear-scratch response (hallucinogen like activity) in mice at a dose of 1.00 mg/Kg. Format: functional. The gist of the method: as §1
For assay [10], the system named is Mus musculus. The experiment in a line: Evaluated for ear-scratch response (hallucinogen like activity) in mice at a dose of 2.00 mg/Kg. Format: functional. A digest of the protocol: as §1
For assay [11], the system named is Mus musculus. The experiment in a line: Evaluated for ear-scratch response (hallucinogen like activity) in mice at a dose of 4.00 mg/Kg. In kind it is functional. The gist of the method:
as §1

Activity calls are given as the source filed them. No cut-off for these calls is given here.

For the molecule `CC[C@@H](N)Cc1cc(OC)c(C)cc1OC`, the Halucinogenic activity entry in the assay filed under Mus musculus [1] is “inactive”.
On to `COc1cc([C@@H]2[C@@H](C)[C@H]2N)c(OC)cc1C` (stereo in doubt; 4a), for which the No. of scratches with Mus musculus [2] amounted to 11.5; in the assay on Mus musculus [3], 12.8; in the assay with Mus musculus [4], 10.8; in the assay on Mus musculus [5], 17.3; in the assay with Mus musculus [6], 2.5.
Take `COc1cc(C2CC2N)c(OC)cc1C` (configuration not stated): the No. of scratches is reported as 56.2 with Mus musculus [7], 64.2 in the assay with Mus musculus [8] and 39.5 in the assay on Mus musculus [5].
In the case of `COc1cc(C[C@@H](C)N)c(OC)cc1C`, the No. of scratches in the assay on Mus musculus [9] amounted to 52.4; in the assay with Mus musculus [10], 109.2; in the assay with Mus musculus [11], 79.
